According to ChEMBL document CHEMBL4842317, “Discovery of novel 3-hydroxyandrosta-5,7-Diene-17-Carboxylic acid derivatives as anti-inflammatory bowel diseases (IBD) agents” (Eur J Med Chem, 2021):
The source made the active and inactive calls. The rule behind the calls is not given here.

Legend:
RAW264.7 [1] = assay: Antiinflammatory activity against mouse RAW264.7 cells assessed as inhibition of LPS-induced NO production measured after 24 hrs by Griess assay; assay type: functional, cell-based; conditions: RAW264.7, 24 h
Outline: (§1)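 RAW 264.7 cells (1 × 10^5 cells/mL) are cultured 24 h, stimulated with LPS (100 ng/mL final), and treated with compounds from 100 μM downward for 24 h in DMEM with 10% FBS. Medium nitrite is measured by Griess reaction (sulfanilamide, naphthylethylenediamine, phosphoric acid, 10 min, room temperature, dark). Mean + SD from three independent experiments.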

RAW264.7 [2] = assay: Cytotoxicity against mouse RAW264.7 cells assessed as reduction in cell viability at 3 to 100 uM incubated for 24 hrs in presence of LPS by MTT assay; assay type: cell-based; conditions: raw264.7, 24 h, dose 3-100 µM
Outline: (§2)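 RAW 264.7 cells are seeded at 1.0 × 10^4 per well and incubated overnight. Compounds are added at concentrations from 100 μM downward, with or without LPS (100 ng/mL), for 24 h. MTT (0.5 mg/mL) is added for 4 h and the formazan is dissolved in DMSO for the read-out.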

RAW264.7 [3] = assay: Antiinflammatory activity against mouse RAW264.7 cells assessed as inhibition of LPS-induced NO production at 20 uM after 24 hrs by Griess assay; assay type: functional; outline: as §1
RAW264.7 [4] = assay: Cytotoxicity against mouse RAW264.7 cells assessed as reduction in cell viability at 3 to 100 uM incubated for 24 hrs by MTT assay; assay type: cell-based; conditions: raw264.7, 24 h, dose 3-100 µM; outline: as §2
RAW264.7 [5] = assay: Antiinflammatory activity against mouse RAW264.7 cells assessed as decrease in LPS-induced IL-6 mRNA expression at 20 uM in presence of LPS by qRT-PCR analysis; assay type: functional, cell-based
Outline: (§3)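 RAW 264.7 cells are grown 12 h in six-well plates, then exposed to LPS (100 ng/ml) plus compound for 8 h. Reverse transcription is followed by SYBR Green qPCR with GAPDH as internal control. Relative expression is calculated by 2^-ΔΔCT versus the untreated control. Mean + SD from three independent experiments.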

RAW264.7 [6] = assay: Antiinflammatory activity against mouse RAW264.7 cells assessed as inhibition of LPS-induced iNOS mRNA expression at 20 uM incubated for 8 hrs in presence of LPS by qRT-PCR analysis; assay type: functional, cell-based; outline: as §3
RAW264.7 [7] = assay: Antiinflammatory activity against mouse RAW264.7 cells assessed as decrease in LPS-induced TNF-alpha mRNA expression at 20 uM in presence of LPS by qRT-PCR analysis; assay type: functional, cell-based; outline: as §3
RAW264.7 [8] = assay: Antiinflammatory activity against mouse RAW264.7 cells assessed as inhibition of LPS-induced MCP-1 mRNA expression at 20 uM in presence of LPS by qRT-PCR analysis; assay type: functional, cell-based; outline: as §3
RAW264.7 [9] = assay: Antiinflammatory activity against mouse RAW264.7 cells assessed as decrease in LPS-induced IL-1beta mRNA expression at 20 uM in presence of LPS by qRT-PCR analysis; assay type: functional, cell-based; outline: as §3
RAW264.7 [10] = assay: Antiinflammatory activity against mouse RAW264.7 cells assessed as decrease in LPS-induced NF-kappB mRNA expression at 20 uM in presence of LPS by qRT-PCR analysis; assay type: functional, cell-based; outline: as §3
RAW264.7 [11] = assay: Antiinflammatory activity against mouse RAW264.7 cells assessed as inhibition of LPS-induced COX2 mRNA expression at 20 uM incubated for 8 hrs in presence of LPS by qRT-PCR analysis; assay type: functional, cell-based; outline: as §3
Mus musculus [12] = assay: Antiinflammatory activity against DSS-induced colitis C57BL/6 mouse model assessed as dispersed CD86-positive cells in colon at 20 mg/kg, ip administered for 7 days by hematoxylin and eosin staining based microscopic analysis; assay type: functional, organism-based; conditions: time 7.0 day
Outline: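 DSS colitis (3.5% DSS, male C57BL/6 mice, n=5 per group) with 7-day intraperitoneal dosing in saline/castor oil/ethanol/DMSO vehicle. Colons are fixed in formalin, paraffin-embedded and stained with H&E (viewed at 200X). Separately, sections undergo CD86 immunohistochemistry (citrate antigen retrieval, 3% H2O2 block, 1:200 primary and HRP secondary, hematoxylin counterstain) viewed at 400X.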

Mus musculus [13] = assay: Antiinflammatory activity against DSS-induced colitis C57BL/6 mouse model assessed as reduction in scores of stool consistency and bleeding at 20 mg/kg, ip administered for 7 days by immunohistochemistry analysis; assay type: functional, organism-based; conditions: time 7.0 day

SMILES | IC50 (RAW264.7 [1]) [µM] | Activity (RAW264.7 [2]) | inhibition at 20 µM (RAW264.7 [3]) [%] | Activity (RAW264.7 [4]) | Activity (RAW264.7 [5]) | Activity (RAW264.7 [6]) | Activity (RAW264.7 [7]) | Activity (RAW264.7 [8]) | Activity (RAW264.7 [9]) | Activity (RAW264.7 [10]) | Activity (RAW264.7 [11]) | Activity (Mus musculus [12]) | Activity (Mus musculus [13])
CC(C)NC(=O)[C@H]1CC[C@H]2[C@@H]3CC=C4C[C@@H](O)CC[C@]4(C)[C@H]3CC[C@]12C | > 20 | Non-Toxic | 7.84 | Non-Toxic |  |  |  |  |  |  |  |  | 
CCCNC(=O)[C@H]1CC[C@H]2[C@@H]3CC=C4C[C@@H](O)CC[C@]4(C)[C@H]3CC[C@]12C | 15.6 | Non-Toxic | 72.8 | Non-Toxic | inactive | inactive | inactive | Active | inactive | Active | Active |  | 
C[C@]12CC[C@H]3[C@@H](CC=C4C[C@@H](O)CC[C@@]43C)[C@@H]1CC[C@@H]2C(=O)NCCc1ccccc1 | > 20 | Non-Toxic | 45.4 | Non-Toxic |  |  |  |  |  |  |  |  | 
C[C@]12CC[C@H]3[C@@H](CC=C4C[C@@H](O)CC[C@@]43C)[C@@H]1CC[C@@H]2C(=O)NCCO | > 20 | Non-Toxic | 41.1 | Non-Toxic |  |  |  |  |  |  |  |  | 
CC(=O)NCCNC(=O)[C@H]1CC[C@H]2[C@@H]3CC=C4C[C@@H](O)CC[C@]4(C)[C@H]3CC[C@]12C | > 20 | Non-Toxic | 16.1 | Non-Toxic |  |  |  |  |  |  |  |  | 
COC(=O)[C@H]1CC[C@H]2C3=CC=C4C[C@@H](O)CC[C@]4(C)[C@H]3CC[C@]12C | > 20 | Non-Toxic | 21.8 | Non-Toxic |  |  |  |  |  |  |  |  | 
C[C@]12CC[C@H]3[C@@H](CC=C4C[C@@H](O)CC[C@@]43C)[C@@H]1CC[C@@H]2C(=O)NC1CC1 | > 20 | Non-Toxic | 40.5 | Non-Toxic |  |  |  |  |  |  |  |  | 
C[C@]12CC[C@H]3[C@@H](CC=C4C[C@@H](O)CC[C@@]43C)[C@@H]1CC[C@@H]2C(=O)NCCN1CCOCC1 | > 20 | Non-Toxic | 36.4 | Non-Toxic |  |  |  |  |  |  |  |  | 
C[C@]12CC[C@H]3[C@@H](CC=C4C[C@@H](O)CC[C@@]43C)[C@@H]1CC[C@@H]2C(=O)NCCN1CCCC1 | 31.3 | Non-Toxic | 50.4 | Non-Toxic |  |  |  |  |  |  |  |  | 
C[C@@H]1C[C@H]2[C@@H]3CCC4=CC(=O)C=C[C@]4(C)[C@@]3(F)[C@@H](O)C[C@]2(C)[C@@]1(O)C(=O)CO [DEXAMETHASONE] | 14.8 |  | 93.6 |  |  |  | Active |  |  |  |  | Active | Active
CCCC[C@](C)(O)[C@H]1CC[C@H]2C3=CC=C4C[C@@H](O)CC[C@]4(C)[C@H]3CC[C@@]21C | > 20 | Non-Toxic | 28.8 | Non-Toxic |  |  |  |  |  |  |  |  | 
CCOC(=O)[C@H]1CC[C@H]2C3=CC=C4C[C@@H](O)CC[C@]4(C)[C@H]3CC[C@]12C | > 20 | Non-Toxic | 11.3 | Non-Toxic |  |  |  |  |  |  |  |  | 
C[C@]12CC[C@H]3[C@@H](CC=C4C[C@@H](O)CC[C@@]43C)[C@@H]1CC[C@@H]2C(=O)NCCc1cccs1 | 21.2 | Non-Toxic | 55.6 | Non-Toxic |  |  |  |  |  |  |  |  | 
CCCCOC(=O)[C@H]1CC[C@H]2C3=CC=C4C[C@@H](O)CC[C@]4(C)[C@H]3CC[C@]12C | > 20 | Non-Toxic | 37.8 | Non-Toxic |  |  |  |  |  |  |  |  | 
CC[C@](C)(O)[C@H]1CC[C@H]2C3=CC=C4C[C@@H](O)CC[C@]4(C)[C@H]3CC[C@@]21C | 27 | Non-Toxic | 52.5 | Non-Toxic |  |  |  |  |  |  |  |  | 
Cc1ccn(C(=O)[C@H]2CC[C@H]3[C@@H]4CC=C5C[C@@H](O)CC[C@]5(C)[C@H]4CC[C@]23C)n1 | > 20 | Non-Toxic | 35.8 | Non-Toxic |  |  |  |  |  |  |  |  | 
CCC[C@](C)(O)[C@H]1CC[C@H]2C3=CC=C4C[C@@H](O)CC[C@]4(C)[C@H]3CC[C@@]21C | > 20 | Non-Toxic | 55.3 | Non-Toxic |  |  |  |  |  |  |  |  | 
C[C@]12CC[C@H]3[C@@H](CC=C4C[C@@H](O)CC[C@@]43C)[C@@H]1CC[C@@H]2C(=O)NCCCn1ccnc1 | > 20 | Non-Toxic | 50.4 | Non-Toxic |  |  |  |  |  |  |  |  | 

Continued, in another order:

IC50 (RAW264.7 [1]) [µM] | SMILES | Activity (RAW264.7 [2]) | inhibition at 20 µM (RAW264.7 [3]) [%] | Activity (RAW264.7 [4]) | Activity (RAW264.7 [5]) | Activity (RAW264.7 [6]) | Activity (RAW264.7 [7]) | Activity (RAW264.7 [8]) | Activity (RAW264.7 [9]) | Activity (RAW264.7 [10]) | Activity (RAW264.7 [11]) | Activity (Mus musculus [12]) | Activity (Mus musculus [13])
> 20 | CCCCNC(=O)[C@H]1CC[C@H]2[C@@H]3CC=C4C[C@@H](O)CC[C@]4(C)[C@H]3CC[C@]12C | Non-Toxic | 44.4 | Non-Toxic |  |  |  |  |  |  |  |  | 
> 20 | C[C@]12CC[C@H]3[C@@H](CC=C4C[C@@H](O)CC[C@@]43C)[C@@H]1CC[C@@H]2C(=O)NC1CCCCC1 | Non-Toxic | 47.8 | Non-Toxic |  |  |  |  |  |  |  |  | 
11.3 | CC(C)CCNC(=O)[C@H]1CC[C@H]2[C@@H]3CC=C4C[C@@H](O)CC[C@]4(C)[C@H]3CC[C@]12C | Non-Toxic | 59.2 | Non-Toxic |  |  |  |  |  |  |  |  | 
> 20 | C[C@]12CC[C@H]3[C@@H](CC=C4C[C@@H](O)CC[C@@]43C)[C@@H]1CC[C@@H]2C(=O)N1CCCCC1 | Non-Toxic | 37.4 | Non-Toxic |  |  |  |  |  |  |  |  | 
> 20 | CCN(CC)C(=O)[C@H]1CC[C@H]2[C@@H]3CC=C4C[C@@H](O)CC[C@]4(C)[C@H]3CC[C@]12C | Non-Toxic | 25.5 | Non-Toxic |  |  |  |  |  |  |  |  | 
> 20 | CC(C)(O)CNC(=O)[C@H]1CC[C@H]2[C@@H]3CC=C4C[C@@H](O)CC[C@]4(C)[C@H]3CC[C@]12C | Non-Toxic | 38.8 | Non-Toxic |  |  |  |  |  |  |  |  | 
> 20 | C[C@]12CC[C@H]3[C@@H](CC=C4C[C@@H](O)CC[C@@]43C)[C@@H]1CC[C@@H]2C(=O)Nc1n[nH]cc1C#N | Non-Toxic | 24.9 | Non-Toxic |  |  |  |  |  |  |  |  | 
9.02 | CCCOC(=O)[C@H]1CC[C@H]2C3=CC=C4C[C@@H](O)CC[C@]4(C)[C@H]3CC[C@]12C | Non-Toxic | 89.4 | Non-Toxic | Active | Active | Active | Active | Active | Active | Active |  | 
